Laboratory results as given in ChEMBL document CHEMBL1152665, “1,3,4-Oxadiazole-2(3H)-thione and its analogues: a new class of non-competitive nucleotide pyrophosphatases/phosphodiesterases 1 inhibitors” (Bioorg Med Chem, 2009).

Experiments:
[1] = Inhibition of snake venom NPP1 assessed as release of p-nitrophenol after 30 mins by microtitre plate spectrophotometry; parameters: species or system Naja naja
Summary of the method: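 Substrate: 0.33 mM bis-(p-nitrophenyl) phosphate. p-Nitrophenol release read at 410 nm, 37 °C, after 30 min incubation. Initial rates taken as OD/min change, run in triplicate. Cysteine and EDTA served as positive controls.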

[2] = Noncompetitive inhibition of snake venom NPP1 by Dixon plot analysis; parameters: species or system Naja naja
[3] = molecular target: T1, Ectonucleotide pyrophosphatase/phosphodiesterase family member 1 (Homo sapiens, UniProt P22413); experiment: Noncompetitive inhibition of human recombinant NPP1 by Dixon plot analysis
T1 sequence (P22413 whole entry): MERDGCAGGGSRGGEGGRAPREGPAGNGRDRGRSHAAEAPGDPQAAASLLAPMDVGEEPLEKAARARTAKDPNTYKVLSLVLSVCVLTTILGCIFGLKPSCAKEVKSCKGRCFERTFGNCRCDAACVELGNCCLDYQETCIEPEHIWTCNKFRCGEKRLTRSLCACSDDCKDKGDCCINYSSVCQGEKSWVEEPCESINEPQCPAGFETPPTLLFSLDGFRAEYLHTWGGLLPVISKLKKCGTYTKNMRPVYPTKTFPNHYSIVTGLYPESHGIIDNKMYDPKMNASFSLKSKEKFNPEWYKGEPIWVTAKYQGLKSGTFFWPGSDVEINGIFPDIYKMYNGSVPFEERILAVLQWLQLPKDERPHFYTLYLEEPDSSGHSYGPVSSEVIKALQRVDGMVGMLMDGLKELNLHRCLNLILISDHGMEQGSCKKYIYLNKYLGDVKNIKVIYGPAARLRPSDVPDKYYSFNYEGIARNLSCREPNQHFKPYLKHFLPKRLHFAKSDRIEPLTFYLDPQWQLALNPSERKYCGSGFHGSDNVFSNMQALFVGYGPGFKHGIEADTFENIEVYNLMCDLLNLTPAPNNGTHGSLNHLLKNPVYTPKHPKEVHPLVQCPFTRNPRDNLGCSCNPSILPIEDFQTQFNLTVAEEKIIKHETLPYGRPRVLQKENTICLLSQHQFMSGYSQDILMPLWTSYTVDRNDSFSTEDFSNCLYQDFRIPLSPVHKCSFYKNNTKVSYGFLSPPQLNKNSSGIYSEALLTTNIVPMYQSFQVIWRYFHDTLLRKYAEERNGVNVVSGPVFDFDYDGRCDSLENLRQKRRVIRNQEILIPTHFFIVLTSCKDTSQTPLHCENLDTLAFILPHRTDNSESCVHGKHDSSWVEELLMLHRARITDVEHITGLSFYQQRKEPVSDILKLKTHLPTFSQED
Summary of the method: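 Same human NPP1 assay at fixed inhibitor concentrations. Dixon plots run at p-nitrophenyl phenyl phosphonate 0.4, 0.6, 0.8 and 1.0 mM, and Lineweaver–Burk plots from initial velocities. Secondary replots were slope versus 1/[S], and 1/Vmaxapp or slope versus inhibitor. Ki is the mean of five values from these plots; points are means of three experiments.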

[4] = molecular target: T1, Ectonucleotide pyrophosphatase/phosphodiesterase family member 1; experiment: Inhibition of human recombinant NPP1 assessed as release of p-nitrophenol by microtitre plate spectrophotometry
Summary of the method: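 Soluble catalytic extracellular domain of human NPP1. Substrate p-nitrophenyl phenyl phosphonate in 20 mM Tris–HCl pH 8.0, 0.5 M NaCl, 1 mM CaCl2. p-Nitrophenol release read at 405 nm, 37 °C, microtitre plate. Triplicates; IC50 given with SEM of 3–5 experiments.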

[5] = Cytotoxicity against human neutrophils assessed as cell viability up to 200 ug/mL after 30 mins by WST1 assay; format: cell-based, Neutrophil
Summary of the method: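 Neutrophils isolated from heparinized venous blood of healthy volunteers (Ficoll sedimentation, ammonium chloride 0.83% RBC lysis), 1 × 10^7 cells/mL, exposed to compounds at 200–12.5 µg/mL (five concentrations) for 30 min. Then WST-1 0.25 mM, 3 h at 37 °C with shaking, absorbance 450 nm. Mean of five replicates; % viability relative to untreated control.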

## Oc1ccc(-c2n[nH]c(=S)o2)cc1
[1]; read-out: IC50
  IC50: 960 µM
[2]
  Ki: 1150 µM

## S=c1[nH]nc(-c2ccncc2)o1
[1]; read-out: IC50
  IC50: > 1000 µM

## S=c1[nH]nc(C(c2ccccc2)c2ccccc2)s1
[1]; read-out: IC50
  IC50: > 1000 µM

## S=c1[nH]nc(CCCc2n[nH]c(=S)o2)o1
[3]
  Ki: 150 µM
[1]; read-out: IC50
  IC50: 429 µM
[2]
  Ki: 450 µM
[4]
  IC50: 467 µM

## S=c1[nH]nc(-c2cccc(OCc3ccccc3)c2)o1
[3]
  Ki: 360 µM
[1]; read-out: IC50
  IC50: > 1000 µM
[4]
  IC50: 494 µM

## Oc1ccc(-c2nn(Cc3ccccc3)c(=S)s2)cc1
[1]
  IC50: Not Active

## CCCOc1ccc(-c2nn(CC)c(=S)s2)cc1
[1]
  IC50: Not Active

## CCCn1nc(-c2ccc(O)cc2)sc1=S
[1]
  IC50: Not Active

## S=c1sc(-c2ccc(OCc3ccccc3)cc2)nn1Cc1ccccc1
[1]
  IC50: Not Active

## CCCCCCCCn1nc(-c2ccc(OCc3ccccc3)cc2)oc1=S
[1]; read-out: IC50
  IC50: > 1000 µM

## S=c1[nH]nc(Cc2n[nH]c(=S)s2)s1
[5]
  viability at 0.5 h: > 90%
[1]; read-out: IC50
  IC50: 839 µM
[2]
  Ki: 1050 µM

## Oc1cccc(-c2n[nH]c(=S)o2)c1
[1]; read-out: IC50
  IC50: 1000 µM
[2]
  Ki: 1050 µM

## CC(C)(C)[Si](C)(C)Oc1ccc(-c2n[nH]c(=S)s2)cc1
[5]
  viability at 0.5 h: > 90%
[1]; read-out: IC50
  IC50: 66.5 µM
[2]
  Ki: 100 µM
[4]
  IC50: > 1000 µM

## Oc1ccc(-c2n[nH]c(=S)s2)cc1
[3]
  Ki: 850 µM
[1]; read-out: IC50
  IC50: 390 µM
[2]
  Ki: 350 µM
[4]
  IC50: 900 µM

## CC(C)(C)[Si](C)(C)Oc1ccc(-c2n[nH]c(=S)o2)cc1
[3]
  Ki: 360 µM
[5]
  viability at 0.5 h: > 90%
[1]; read-out: IC50
  IC50: 383 µM
[2]
  Ki: 375 µM
[4]
  IC50: 368 µM

## S=c1[nH]nc(-c2ccncc2)s1
[1]; read-out: IC50
  IC50: 660 µM
[2]
  Ki: 525 µM
[4]
  IC50: 998 µM

## S=c1[nH]nc(-c2ccc(OCc3ccccc3)cc2)o1
[3]
  Ki: 850 µM
[1]; read-out: IC50
  IC50: 900 µM
[2]
  Ki: 1400 µM
[4]
  IC50: 628 µM

## S=c1[nH]nc(Cc2n[nH]c(=S)o2)o1
[1]; read-out: IC50
  IC50: 850 µM
[2]
  Ki: 500 µM
[4]
  IC50: > 1000 µM
